Source: ChEMBL document CHEMBL1122328, “Hypolipidemic activity of phthalimide derivatives. 2. N-phenylphthalimide and derivatives” (1983)

Tests used:
Type in all cases: functional
Mus musculus [1] = test: Effect on Serum cholesterol levels on CF1 male mice at a dose of 20 (mg/kg)/day after 9 days
In short: (§1)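 CF1 male mice (~25 g), drug suspended in 1% carboxymethylcellulose in water, given ip daily for 16 days; n = 6; vehicle control. Tail-vein blood on days 9 and 16, serum cholesterol by modified Liebermann–Burchard reaction; day-14 serum triglyceride by commercial kit; expressed as % control.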

Mus musculus [2] = test: Effect on Serum cholesterol levels on CF1 male mice at a dose of 20 (mg/kg)/day after 16 days; in short: as §1
Mus musculus [3] = test: Effect on Serum triglyceride levels on CF1 male mice at a dose of 20 (mg/kg)/day after 14 days; in short: as §1

CC(=O)c1ccc(N2C(=O)c3ccccc3C2=O)cc1
Control (Mus musculus [1]): 83% | Serum cholesterol (% of control) (Mus musculus [2]): 55% | Control (Mus musculus [3]): 66%

O=C(O)c1ccc(N2C(=O)c3ccccc3C2=O)cc1
Control (Mus musculus [1]): 89% | Serum cholesterol (% of control) (Mus musculus [2]): 53% | Control (Mus musculus [3]): 58%

CCc1ccc(N2C(=O)c3ccccc3C2=O)cc1
Control (Mus musculus [1]): 89% | Serum cholesterol (% of control) (Mus musculus [2]): 89% | Control (Mus musculus [3]): 96%

CCc1cccc(N2C(=O)c3ccccc3C2=O)c1
Control (Mus musculus [1]): 89% | Serum cholesterol (% of control) (Mus musculus [2]): 82% | Control (Mus musculus [3]): 95%

CC(=O)c1cccc(N2C(=O)c3ccccc3C2=O)c1
Control (Mus musculus [1]): 87% | Serum cholesterol (% of control) (Mus musculus [2]): 84% | Control (Mus musculus [3]): 74%

O=C(O)c1cccc(N2C(=O)c3ccccc3C2=O)c1
Control (Mus musculus [1]): 81% | Serum cholesterol (% of control) (Mus musculus [2]): 69% | Control (Mus musculus [3]): 71%

CCc1ccccc1N1C(=O)c2ccccc2C1=O
Control (Mus musculus [1]): 88% | Serum cholesterol (% of control) (Mus musculus [2]): 103% | Control (Mus musculus [3]): 92%

CCOC(=O)C(C)(C)Oc1ccc(Cl)cc1 [CLOFIBRATE]
Control (Mus musculus [1]): 98% | Serum cholesterol (% of control) (Mus musculus [2]): 96% | Control (Mus musculus [3]): 91%

O=C1c2ccccc2C(=O)N1c1ccccc1 [N-PHENYL-PHTHALIMIDE]
Control (Mus musculus [1]): 92% | Serum cholesterol (% of control) (Mus musculus [2]): 57% | Control (Mus musculus [3]): 61%

O=C(O)c1ccccc1N1C(=O)c2ccccc2C1=O [N-PHTHALOYLANTHRANILIC ACID]
Control (Mus musculus [1]): 92% | Serum cholesterol (% of control) (Mus musculus [2]): 77% | Control (Mus musculus [3]): 78%

O=C1NC(=O)c2ccccc21 [PHTHALIMIDE]
Control (Mus musculus [1]): 63% | Serum cholesterol (% of control) (Mus musculus [2]): 57% | Control (Mus musculus [3]): 44%
